Most compounds without a hit are left out; they make up all but 2.9% or so of the library.
Cneo AK release: causes C. neoformans cell lysis. adenylate kinase release luminescence, 4 h; normalised: neutral wells 0, clomiphene wells 100. lysis activity, % at 15 µM. actives 0.2% (n = 360,000);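 active means mean lysis activity across replicates of at least 80%, whatever share of replicates individually reach that level; inactive means mean lysis activity below 80%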
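Material – Cryptococcus neoformans yeast cells · Quantity – 5 × 10^6 yeast cells/mL · Buffer or medium – YPD medium · Compound – single dose · Timing – 4 h static compound exposure, 37 °C, read 1 h post-reagent · Signal – adenylate kinase release luminescence · Read-out basis – lysis from increased AK signal · Benchmarks – Clomiphene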
CDK5 inh: CDK5/p35 (human) kinase inhibition; Q00535+Q15078; Recombinant CDK5/p35, ADP-Glo luminescence, 60 min; inhibition, % at 10 µM; actives 0.01% (n = 330,000);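 active means highest replicate inhibition of at least 50% and at least 75% of replicates reaching 50%; inconclusive means only one of the two criteria met; inactive means both criteria failed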
Target sequence (Q00535 whole entry, looked up): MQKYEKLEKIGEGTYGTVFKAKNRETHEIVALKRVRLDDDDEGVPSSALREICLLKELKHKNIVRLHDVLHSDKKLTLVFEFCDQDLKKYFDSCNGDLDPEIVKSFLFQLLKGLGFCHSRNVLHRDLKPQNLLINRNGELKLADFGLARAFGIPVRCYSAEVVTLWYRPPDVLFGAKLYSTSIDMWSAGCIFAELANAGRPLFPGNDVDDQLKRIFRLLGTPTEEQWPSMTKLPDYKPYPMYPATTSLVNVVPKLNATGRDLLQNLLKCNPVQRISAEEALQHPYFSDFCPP
Target sequence (Q15078 whole entry, looked up): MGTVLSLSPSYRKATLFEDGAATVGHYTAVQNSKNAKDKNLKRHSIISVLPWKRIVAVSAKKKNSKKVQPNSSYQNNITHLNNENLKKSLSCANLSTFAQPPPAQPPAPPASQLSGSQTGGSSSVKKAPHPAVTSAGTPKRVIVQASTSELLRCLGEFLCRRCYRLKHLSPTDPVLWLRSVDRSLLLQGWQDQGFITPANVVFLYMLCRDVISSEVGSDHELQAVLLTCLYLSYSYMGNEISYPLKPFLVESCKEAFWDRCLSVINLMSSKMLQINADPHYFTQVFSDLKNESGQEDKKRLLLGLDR
PAX8 reporter: PAX8 transcriptional activity inhibition; RMG-I TPO-luciferase reporter, SteadyGlo, 24 h; inhibition, % at 12.6 µM; actives 1.2% (n = 360,000); AID 652154;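 active means mean replicate inhibition at least 60% with every replicate also reaching 60%; inconclusive means only one of the two criteria is met; inactive means mean below 60% and not all replicates reaching 60%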;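 further: luciferase light reporting Pax8 driven TPO promoter activity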
INS-1E GSIS act: GLuc luminescence reporter in INS-1E cells, primary screen for activators of glucose-dependent secretion of insulin; INS-1E GLuc reporter insulin secretion, 2-3 h; activation, % at 16.6 µM; actives 0.61% (n = 370,000); AID 743287;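 active means lowest replicate activation of at least 40%, so every replicate reaches that level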
Env fusion inh: blocks HIV Env-driven cell-cell fusion; HeLa-JRFL Env/CEM21 cell fusion, luciferase; inhibition, % at 12.3 µM; actives 1.1% (n = 360,000); AID 651610;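 active means mean replicate inhibition score of at least 50 and every replicate individually at or above 50; inconclusive means only one of the two criteria met; inactive means mean below 50 and not all replicates reaching 50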
dFosB act-1: enhances mouse delta FosB homodimer DNA binding. AID 493131. actives 0.99% (n = 340,000). activation, % at 25 µM. purified delta FosB, TAMRA-CDK5 oligo fluorescence polarization; percent of positive-control signal above neutral wells;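 active means mean activation above about 17%, with every replicate also reaching it, limit read from the data, passing the limit was not always enough; inconclusive means only one of the two conditions met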
dFosB act-2: activators of mouse delta FosB homodimer DNA binding | purified delta FosB, TAMRA-CDK5 oligo fluorescence polarization; normalised: neutral wells 0, positive control 100 | activation, % at 24.9 µM | 2,400 tested, under 10 active | shares compounds with dFosB act-1;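 active means highest replicate activation at or above 34% and every replicate reaching that threshold; inconclusive means meets only one of the two criteria; inactive means meets neither criterion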;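 further: higher polarization means more probe DNA bound by delta FosB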
Hits are given with their value; 0 = inactive; ? = inconclusive; - = no result shown.

SMILES	Cneo AK release	CDK5 inh	PAX8 reporter	INS-1E GSIS act	Env fusion inh	dFosB act-1	dFosB act-2
CC(=O)N1[C@@H]2c3ccc(C4=CCCC4)c(=O)n3C[C@H]1[C@H](CO)[C@H]2C(=O)NCC1CC1	-	-	-	0	-	-	-
C[C@H]1CN([C@@H](C)CO)C(=O)c2cc(NC(=O)CCCN(C)C)ccc2O[C@@H]1CN(C)C(=O)Nc1ccccc1	0	-	0	0	-	-	-
NNc1nc(Nc2ccc([N+](=O)[O-])cc2)nc(N2CCCCCC2)n1	0	0	0	0	0	67.2	0
COc1ccc(Cl)cc1NC(=O)c1[nH]c(C)c(C(C)=O)c1C	0	0	0	0	0	36	0
C#CCOCCOCCOCCNc1nc(N2CCN(C(=O)[C@H](CCCCN)n3cc([C@@H](N)[C@H](C)CC)nn3)CC2)nc(N2CCN(C(=O)[C@H](CCCCN)n3cc([C@@H](N)CC(N)=O)nn3)CC2)n1	0	0	0	0	0	0	-
CN(C(=O)COC(=O)/C=C/c1ccc2ccccc2n1)c1c(N)n(Cc2ccccc2)c(=O)[nH]c1=O	0	0	86	0	0	23	0
C[C@@H]1CN([C@H](C)CO)C(=O)c2cc(NC(=O)Nc3ccc(C(F)(F)F)cc3)ccc2O[C@@H]1CN(C)C(=O)Nc1ccc2c(c1)OCO2	0	-	-	0	-	-	-
Cc1nn(Cc2c(Cl)cccc2Cl)c(C)c1NC(=O)c1sc2ccccc2c1Cl	0	0	-	-	-	40	0
CN(C)CCCN(C(=O)c1ccc2c(c1)CCCC2)c1nc2cc3c(cc2s1)OCO3	0	0	0	0	0	26	0
CCN(CCO)Cc1csc2ccccc12	-	0	0	0	-	0	-
O=C(CSc1nnc(NC(=O)C2CC2)s1)Nc1ccccc1	0	0	0	0	0	25	0
COc1ccc(N2C(=O)C(CC(=O)Nc3ccc(Cl)cc3)N(NC(=O)c3cccc(F)c3)C2=S)cc1 (stereo not given)	0	0	0	0	0	25.2	0
Cc1ccc(CSc2nnc(SCC(=O)N/N=C/c3c[nH]c4ccccc34)s2)cc1	0	0	0	0	0	81.1	0
CCc1nc(SCC(=O)Nc2ccccc2C)n[nH]1	0	0	0	0	0	0	-
CCOC(=O)c1nc(Nc2ccc(N3CCC(C)CC3)cc2)c2ccccc2n1	0	0	0	-	62.3	0	-
Cc1ccc(C2(C)NC(=O)N(CC(=O)c3ccc4c(c3)OCCO4)C2=O)cc1 (stereo not given)	0	0	0	0	-	0	-
C[C@@H]1CN([C@H](C)CO)C(=O)c2cc(C3=CCCC3)cnc2O[C@@H]1CN(C)C(=O)C1CC1	-	-	-	0	0	-	-
CCOc1cc(C(=O)Nc2ccc3c4c(cccc24)C(=O)N3CC)cc(OCC)c1OCC	0	0	0	0	0	24.1	0
Cc1ccc(S(=O)(=O)c2ccc(C)cc2)cc1	0	0	-	0	-	0	-
Cc1ccc(NC(=O)Cn2nc(-c3ccco3)ccc2=O)cc1Cl	0	0	0	0	0	77.7	0
Cc1cc(C)c2oc(C(=O)Nc3ccc(S(=O)(=O)N4CCC(C)CC4)cc3)cc(=O)c2c1	-	0	0	0	0	23	0
COc1cc(/C=N/NC(=O)c2cccc([N+](=O)[O-])c2)ccc1OCc1ccc(C)cc1	0	0	0	0	0	50	0
CC(/C=N/n1c(-c2cccnc2)n[nH]c1=S)=C\c1ccccc1	0	0	0	-	0	0	-
C[C@@H]1CCCCO[C@H](CN(C)C(=O)c2ccncc2)[C@H](C)CN([C@H](C)CO)C(=O)c2cc(NS(=O)(=O)c3ccc(F)cc3)ccc2O1	0	-	0	0	0	-	-
COc1ccc(NC(=O)Nc2ccc3c(c2)[C@H]2C[C@@H](CC(=O)NC4CCCCC4)O[C@@H](CO)[C@H]2O3)cc1	0	-	0	0	0	-	-
SMILES	Cneo AK release	CDK5 inh	PAX8 reporter	INS-1E GSIS act	Env fusion inh	dFosB act-1	dFosB act-2
O=C(CC(NC(=O)C(F)(F)F)c1ccccc1)Nc1nnc(CCc2ccccc2)s1 (stereo not given)	-	0	0	0	0	19	0
CN(C)CCN(C(=O)CN1C(=O)c2ccccc2C1=O)c1nc2cc3c(cc2s1)OCO3	0	0	-	0	0	38	0
O=C(C[C@H]1CC[C@@H]2[C@H](COC[C@H](O)CN2C(=O)c2cccnc2)O1)NCc1ccc(Cl)cc1	0	-	0	0	0	-	-
Cc1cc2oc(C(=O)Nc3nonc3C)c(C)c2cc1Cl	0	0	0	0	0	46.2	0
C[C@@H]1CN([C@H](C)CO)C(=O)Cc2cc(NC(=O)NC3CCCCC3)ccc2O[C@@H]1CN(C)C(=O)Nc1ccc2c(c1)OCO2	0	-	0	0	0	-	-
C[C@@H]1CN([C@@H](C)CO)C(=O)c2ccccc2-c2ccccc2CO[C@H]1CN(C)S(=O)(=O)c1ccc(Cl)cc1	0	-	0	0	0	-	-
Cc1ccc(-n2nnc3c(=O)n(CC(=O)NCc4ccccc4)cnc32)cc1	0	0	-	0	-	26.8	0
C[C@@H]1CN([C@@H](C)CO)C(=O)c2cccc(N(C)C)c2O[C@H]1CN(C)C(=O)Nc1cccc2ccccc12	0	-	0	0	0	-	-
O=C(Nc1ccc2c(c1)C(=O)NC2=O)c1cccc(Cl)c1	0	0	0	0	0	25	0
CCOc1ccc(NC(=S)NC(=O)/C=C/c2ccc(OC)c(OC)c2)c([N+](=O)[O-])c1	0	0	-	-	0	25	0
Cc1ccc2nc(-c3ccc(NS(C)(=O)=O)cc3)cc(-c3ccccc3)c2c1	0	0	-	0	-	0	-
Cc1ccc(-n2nnc3c(=O)n(CC(=O)c4ccccc4)cnc32)cc1	0	0	-	0	-	0	-
O=C(Nc1ccc(F)cc1)c1cccc(N2C(=O)c3ccccc3C2=O)c1	-	0	0	0	0	35	0
COc1ccc(N2CCN(C(=O)c3ccc(CNS(=O)(=O)c4ccc(C)cc4)cc3)CC2)cc1	0	0	0	0	0	0	-
C[C@@H]1CN([C@H](C)CO)C(=O)c2cc(NC(=O)c3ccccc3)ccc2O[C@@H](C)CCCCO[C@@H]1CN(C)Cc1ccc(Cl)c(Cl)c1	0	-	0	0	0	-	-
O=C(Nc1cc2c3c(c1)CC(=O)N3CCC2)c1c(F)cccc1F	-	0	0	0	0	0	-
COc1ccc(S(=O)(=O)Nc2ccc3c(c2)C(=O)N([C@@H](C)CO)C[C@@H](C)[C@@H](CN(C)C(=O)c2ccncc2)OCCCC[C@@H](C)O3)cc1	0	-	0	0	0	-	-
CCCC(=O)Nc1ccc2c(c1)OC[C@H](C)N(C(=O)c1cnccn1)C[C@@H](C)[C@@H](OC)CN(C)C2=O	0	-	0	0	-	-	-
CCOc1ccc(NC(=S)NC(=O)/C=C/c2ccc(C)cc2)c([N+](=O)[O-])c1	-	0	-	-	-	39	0
COc1ccc(NC(=O)Nc2ccc3c(c2)C(=O)N([C@@H](C)CO)C[C@H](C)[C@@H](CN(C)S(=O)(=O)c2cn(C)cn2)OCCCC[C@@H](C)O3)cc1	0	-	0	0	0	-	-
O=C(CCc1nc2ccccc2c(=O)[nH]1)Nc1nc(-c2cccs2)cs1	-	0	-	0	0	26	0

Screening data: PubChem, Broad Institute
